{"source": "ChEMBL document CHEMBL1125276", "about": "(J Med Chem, 1991)", "key": {"P388 [1]": {"system": "P388", "assay": "Compound was tested for T/C range at optimal dose of 1.5 mg/kg for antitumor activity against P388 leukemia cells in mice.", "format": "functional, Mus musculus"}, "P388 [2]": {"system": "P388", "assay": "Long-term survivors (LTS) for 60 days at optimal dose of 1.5 mg/kg for antitumor activity against P388 leukemia cells in 6 mice.", "format": "functional, Mus musculus"}, "L1210": {"system": "L1210", "assay": "Tested for the inhibition of L1210 cell proliferation.", "format": "functional, cell-based", "conditions": "Mus musculus", "procedure,_shortened": "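L1210 cells were grown in RPMI 1640 with 10% FCS, 2 mM L-glutamine and 10 mM HEPES (pH 7.4). Exponential-phase cells (10^5 cells/mL) were exposed for 24 h to 5 drug concentrations in triplicate, then pulsed 3 h with 0.5 µCi/mL [3H]thymidine. Cells were harvested onto filters and counted. IC50 is 50% inhibition of incorporation versus untreated cells, given as the mean of 2–5 independent experiments.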"}, "P388 [3]": {"system": "P388", "assay": "Long-term survivors (LTS) for 60 days at optimal dose of 8.00 mg/kg for antitumor activity against P388 leukemia cells in 5 mice.", "format": "functional, Mus musculus"}, "P388 [4]": {"system": "P388", "assay": "Compound was tested for T/C range at optimal dose of 8.00 mg/kg for antitumor activity against P388 leukemia cells in mice.", "format": "functional, Mus musculus"}}}
{"smiles": "CCOP(=O)(OCC)C(CC(C)C)NC(=O)[C@@]1(O)[C@H](O)[C@]2(CC)C=CCN3CC[C@@]4(c5cc([C@@]6(C(=O)OC)C[C@@H]7CN(CCc8c6[nH]c6ccccc86)C[C@](O)(CC)C7)c(OC)cc5N(C)[C@@H]14)[C@@H]32", "note": "(mixture of isomers)", "values": [{"measurement": "T/C", "setting": "P388 [1]", "result": 261, "unit": "%"}, {"measurement": "LTS", "setting": "P388 [2]", "result": 1}, {"measurement": "IC50", "setting": "L1210", "result": 3.13, "unit": "nM"}]}
{"smiles": "CCOP(=O)(OCC)[C@H](Cc1ccccc1)NC(=O)[C@@]1(O)[C@H](O)[C@]2(CC)C=CCN3CC[C@@]4(c5cc([C@@]6(C(=O)OC)C[C@@H]7CN(CCc8c6[nH]c6ccccc86)C[C@](O)(CC)C7)c(OC)cc5N(C)[C@@H]14)[C@@H]32", "values": [{"measurement": "LTS", "setting": "P388 [3]", "result": 0}, {"measurement": "T/C", "setting": "P388 [4]", "result": 229, "unit": "%"}, {"measurement": "IC50", "setting": "L1210", "result": 9.64, "unit": "nM"}]}
